Laboratory results from ChEMBL document CHEMBL1153572, “Synthesis and antinociceptive activity of capsinoid derivatives” (Eur J Med Chem, 2009).

What was measured:
Mus musculus [1] = assay: Antinociceptive activity against acetic acid-induced writhing in sc dosed KM mouse for 30 mins; assay type: functional; settings: 0.5 h
How it was run: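 Mice, half male and half female, 8 per group, in cages at 23 ± 2 °C, 40–60% humidity and a 12 h light/dark cycle. Compounds were dissolved in 10% Tween-80 (aq) as twofold serial dilutions and given sc as a single 0.2 mL dose, with vehicle control. After 20 min, 0.2 mL of 0.7% acetic acid was given ip. Writhes were counted for 30 min. ED50 reported with 95% C.L.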

Mus musculus [2] = species on record: Mus musculus; assay: Toxicity in KM mouse assessed as moderate pain producing potency for 30 mins by wiping test; assay type: organism-based; settings: in vivo, 0.5 h
How it was run: (§1)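 Eye-drop test. Twofold dilutions were dropped into the right eye, with vehicle in the left eye as control. Protective movements (scratching, wiping the eye with the foreleg) were counted for 30 min. Six animals per concentration, half male and half female. A dose–response curve was built from group means, and MPP was taken as the concentration giving 32 scratches.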

Mus musculus [3] = species on record: Mus musculus; assay: Toxicity in KM mouse assessed as number of protective movements for 30 mins by wiping test; assay type: organism-based; settings: in vivo, 0.5 h; how it was run: as §1
Mus musculus [4] = species on record: Mus musculus; assay: Toxicity in KM mouse assessed as relative pungent potency for 30 mins by wiping test relative to capsaicin; assay type: organism-based; settings: in vivo, 0.5 h
How it was run: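 RPP was derived from MPP values read off the eye-drop dose–response curve (movements counted for 30 min, 6 animals per concentration). It was scaled to the pain-producing potency of capsaicin, set as 1000.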

Mus musculus [5] = assay: Antinociceptive activity against acetic acid-induced writhing in sc dosed KM mouse for 30 mins relative to indomethacin; assay type: functional
How it was run: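 Writhing ED50 from sc dosing (8 mice per group, 10% Tween-80 vehicle, 0.7% acetic acid ip 20 min after dosing, writhes counted for 30 min) expressed as a potency ratio relative to indomethacin run in parallel.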

Row | Compound | ED50 (Mus musculus [1]) | Activity (Mus musculus [2]) | Activity (Mus musculus [3]) | Activity (Mus musculus [4]) | Ratio (Mus musculus [5])
1 | CCCCCCCCCC(=O)OCc1ccc(OCCCCCC)c(OC)c1 | 1.84 mg/kg | Non-toxic | 11 | Non-toxic | 5.89
2 | CCCCCCCCCC(=O)OCc1ccc(OCCCC)c(OC)c1 | 3.16 mg/kg | Non-toxic | 8 | Non-toxic | 3.19
3 | CCCCCCCCCC(=O)OCc1ccc(OCC)c(OC)c1 | 3.92 mg/kg | Non-toxic | 4 | Non-toxic | 2.57
4 | COc1cc(CNC(=O)CCCC/C=C/C(C)C)ccc1O [CAPSAICIN] | – | 0.099 mg/mL | – | – | –
5 | COc1ccc2c(c1)c(CC(=O)O)c(C)n2C(=O)c1ccc(Cl)cc1 [INDOMETHACIN] | – | – | – | – | 1
6 | CCCCCCCC(=O)OCc1ccc(O)c(OC)c1 [VANILLYL CAPRYLATE] | 12.6 mg/kg | Non-toxic | 28 | Non-toxic | 0.8
7 | CCCCCCCCCC(=O)OCc1ccc(O)c(OC)c1 [VANILLYL DECANOATE] | 15.6 mg/kg | Non-toxic | 25 | Non-toxic | 0.65
8 | CCCCCCCCCCCC(=O)OCc1ccc(O)c(OC)c1 [VANILLYL LAURATE] | 19.4 mg/kg | Non-toxic | 22 | Non-toxic | 0.52
